In PubChem BioAssay:
Active and inactive are the calls of the source.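 How the source made its calls, unless noted: active means compounds giving at least 50% inhibition in the cell-based MKP-3 phosphatase rescue imaging test; inactive means the rest.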

Columns and labels:
[1] = inhibitors of TNFa-induced NFkB p65 translocation, primary screen, imaging, HUVEC, MLSMR starter and 10KST1 sets (AID 438;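 active means inhibition above 20% together with a positive visual image hit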;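 further: compound added about 3h40 before a 20 min TNFalpha stimulation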;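 on inhibition: signal is the nuclear over cytoplasmic p65 intensity ratio per well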); conditions: HUVEC TNFa-induced p65 nuclear translocation; cell count: measured here: nuclei count (cytotoxicity indicator), at 2.08 µM; inhibition: at 2 µM, stronger effect = higher value, 0% TNFa-plus-vehicle, 100% no-TNFa wells
[2] = inhibitors of E-selectin induction by TNFa, primary screen, imaging, HUVEC, immunofluorescence, MLSMR starter and 10KST1 sets (AID 487;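 active means visually confirmed hit in the image check and inhibition above 20%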;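 on inhibition: signal is fraction of cell area covered by stained E-selectin grains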;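 on nuclei count: 100% = median nuclei count of all wells on the same plate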); conditions: HUVEC TNFalpha-induced E-selectin immunofluorescence imaging, at 2 µM; inhibition: stronger effect = higher value; nuclei count: measured here: cell number, toxicity
[3] = DUSP6 inhibitors restoring Erk phosphorylation by chemical complementation, primary imaging in DUSP6-transfected HeLa (AID 609); conditions: HeLa MKP-3 transfected, phospho-Erk imaging KS statistic, at 10 µM, cells stimulated with TPA for 15 min;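 on inhibition: phospho-Erk level distribution per well compared with pooled transfected vehicle control wells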
[4] = biological target: Dual specificity protein phosphatase 6 (Homo sapiens) (UniProt Q16828); assay: as above; conditions: HeLa MKP-3 transfected, phospho-Erk imaging KS statistic; at 10 µM; stronger effect = higher value; cells stimulated with TPA for 15 min
[5] = biological target: Voltage-gated potassium channel subunit beta-2 (Rattus norvegicus) (UniProt P62483); assay: KvBeta enzyme negative modulators, primary screen, biochemical, NADPH fluorescence (AID 622;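 active means fluorescence slope higher than the sample average by over 3 SD, cut at about -0.22 in these data, passing the limit was not always enough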;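 further: slope of raw intensity against log time taken from 70 to 1610 s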); conditions: recombinant KvBeta, 4-cyanobenzaldehyde reduction, at 10 µM, stronger effect = higher value
[6] = biological target: Voltage-gated potassium channel subunit beta-2 (Rattus norvegicus) (UniProt P62483); assay: KvBeta positive modulators, primary screen, biochemical, NADPH fluorescence (AID 623;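 active means NADPH fluorescence slope more negative than the mean of all samples by about 3 SD, 99.7% confidence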;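 further: fluorescence intensity change per second fitted from 20 to 320 s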); conditions: Recombinant KvBeta, NADPH fluorescence decrease slope, 10 min; at 10 µM; stronger effect = lower value
[7] = biological target: Muscarinic acetylcholine receptor M4 (Homo sapiens) (UniProt P08173); assay: compounds altering M4/GIRK thallium flux, either direction, primary screen, M4 allosteric agonist project, cell-based, HEK293 M4/GIRK, BTC-AM (AID 625;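 active means fluorescence slope after compound addition differing from the mean of all tested samples at 99.7% confidence, mostly higher but some lower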;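 further: thallium influx through GIRK channels coupled to M4 in HEK293 cells with BTC-AM dye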); conditions: at 10 µM, actives lie on both sides
In short: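 Material – HEK293 cells with M4 receptor and GIRK channels · Buffer or medium – pH 7.3 thallium assay buffer · Doses – one dose, 10 µM final · Timing – cells overnight at 37 °C, BTC-AM loading 1 h, reads 2 min total · Measured by – kinetic fluorescence with BTC-AM dye · Controls – carbachol and DMSO controls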

[8] = inhibitors of larval lipid processing in zebrafish, primary screen, whole organism, PED6 fluorescence, gall bladder and intestine (AID 686;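 active means a full or partial loss of lipid-probe fluorescence in the fish gall bladder, intestine or both, judged by eye; inactive means no fluorescence loss, or compound toxic to the fish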;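 further: larvae 5 to 7 days old with five fish per well; signal comes from phospholipase A2 cleavage of quenched PED6 carried via bile; overnight exposure to compound and PED6 before scoring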); conditions: Zebrafish larvae PED6 lipid processing, fluorescence scoring; screened at 20 µM (by protocol)
In short: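 system = live zebrafish larvae aged 5-7 days, whole organism | probe or stimulus = ingested quenched lipid PED6 at 100 nM | doses = 20 µM single dose | timing = overnight exposure | detection = fluorescence microscopy with visual scoring of gall bladder and intestine | read-out = visual per-well fluorescence inhibition score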

[9] = inhibitors of Chlamydomonas gravitaxis, primary screen, whole organism, Chlamydomonas reinhardtii, WT vs cilia-less mutant, absorbance, 96-well (AID 463189;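 active means inhibition at or above 50% relative to wild type and mutant plate controls; inactive means inhibition below 50%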;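 further: 0% = wild type cc124 cells in DMSO and 100% = ciliumless bld1 mutant cells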); conditions: OD600 absorbance, 2 days, at 10 µM, stronger effect = higher value
[10] = measured here: cell density z-score
[11] = measured here: nuclear c-Myc green intensity z-score
[12] = measured here: nuclear pErk red intensity z-score, stronger effect = higher value

Sequence of Muscarinic acetylcholine receptor M4 (Homo sapiens) (P08173 whole entry, looked up): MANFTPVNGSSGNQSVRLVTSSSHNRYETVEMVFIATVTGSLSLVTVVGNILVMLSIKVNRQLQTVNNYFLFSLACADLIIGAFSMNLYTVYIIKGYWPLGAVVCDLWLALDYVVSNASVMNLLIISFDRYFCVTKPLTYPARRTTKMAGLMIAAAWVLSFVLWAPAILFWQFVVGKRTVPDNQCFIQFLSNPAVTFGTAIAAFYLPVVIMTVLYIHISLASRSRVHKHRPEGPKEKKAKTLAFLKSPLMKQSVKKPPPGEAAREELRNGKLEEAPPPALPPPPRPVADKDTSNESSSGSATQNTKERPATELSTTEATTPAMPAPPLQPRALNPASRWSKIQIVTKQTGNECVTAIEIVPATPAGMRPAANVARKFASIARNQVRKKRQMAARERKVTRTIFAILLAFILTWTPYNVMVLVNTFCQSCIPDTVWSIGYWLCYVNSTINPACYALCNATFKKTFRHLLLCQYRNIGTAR
Sequence of Voltage-gated potassium channel subunit beta-2 (Rattus norvegicus) (P62483 whole entry, looked up): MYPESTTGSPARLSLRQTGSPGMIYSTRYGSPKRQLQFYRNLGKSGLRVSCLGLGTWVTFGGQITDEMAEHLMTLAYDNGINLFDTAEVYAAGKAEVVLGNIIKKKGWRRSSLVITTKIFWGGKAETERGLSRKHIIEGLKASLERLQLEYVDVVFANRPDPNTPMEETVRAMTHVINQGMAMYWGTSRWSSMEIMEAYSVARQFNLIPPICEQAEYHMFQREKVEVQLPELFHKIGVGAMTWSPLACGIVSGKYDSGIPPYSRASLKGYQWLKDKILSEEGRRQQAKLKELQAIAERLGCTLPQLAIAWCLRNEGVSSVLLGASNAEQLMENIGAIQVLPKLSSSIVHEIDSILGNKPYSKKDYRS
Sequence of Dual specificity protein phosphatase 6 (Homo sapiens) (Q16828 whole entry, looked up): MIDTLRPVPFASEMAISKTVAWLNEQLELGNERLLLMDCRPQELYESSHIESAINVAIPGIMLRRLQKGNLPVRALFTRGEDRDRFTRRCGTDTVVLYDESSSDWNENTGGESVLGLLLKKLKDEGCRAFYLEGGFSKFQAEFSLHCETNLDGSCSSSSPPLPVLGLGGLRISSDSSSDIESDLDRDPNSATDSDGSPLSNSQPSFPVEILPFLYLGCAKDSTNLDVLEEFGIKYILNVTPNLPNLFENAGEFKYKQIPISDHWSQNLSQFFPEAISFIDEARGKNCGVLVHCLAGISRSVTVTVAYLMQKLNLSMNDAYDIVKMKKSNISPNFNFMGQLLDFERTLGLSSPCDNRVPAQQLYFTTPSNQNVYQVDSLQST

| SMILES | cell count [1] | inhibition [1] | inhibition [2] | nuclei count [2] [%] | z-score [3, 10] | z-score [3, 11] | z-score [3, 12] | inhibition [4] | fluorescence slope [5] | NADPH fluorescence slope [6] | fluorescence slope [7] | outcome [8] | inhibition [9] |
| --- | --- | --- | --- | --- | --- | --- | --- | --- | --- | --- | --- | --- | --- |
| CCCCCNc1nc(N2CCCC2)c2c(c1C#N)CCN(C)C2 | 596 | 8.1% (inactive) | -52.3% (inactive) | 146 | -0.626 | 0.142 | -0.491 | -9.53% (inactive) | -0.446 (inactive) | -8.3e-05 (inactive) | 0.0037 (inactive) | inactive | 165% (active) |
| O=C1C=C(O)CC(c2ccc(Cl)c(Cl)c2)C1 (configuration not stated) | 606 | 4.8% (inactive) | -56.5% (inactive) | 115 | 0.34 | 0.0724 | 0.952 | 14.7% (inactive) | -0.41 (inactive) | -4.9e-05 (inactive) | 0.00481 (inactive) | inactive | -8.94% (inactive) |
| CCOC(=O)c1c(N)sc(=S)c2c1CCC2 | 618 | -6.2% (inactive) | -92.1% (inactive) | 139 | 0.668 | -0.746 | -1.03 | -11.4% (inactive) | -0.467 (inactive) | -0.000294 (inactive) | 0.00293 (inactive) | inactive | 15% (inactive) |
| Cc1ccc2cc(CNC(C)C)c(=O)[nH]c2c1 | 529 | -8.4% (inactive) | 12.9% (inactive) | 99.8 | 2.86 | -1.18 | -1.89 | 37.7% (inactive) | -0.49 (inactive) | -2.7e-05 (inactive) | 0.00672 (inactive) | inactive | -6.41% (inactive) |
| Cc1nn(CC(=O)N2CCOCC2)c(=O)c2ccccc12 | 584 | -9.1% (inactive) | -72.8% (inactive) | 135 | 1.52 | -1.31 | 0.975 | 12.8% (inactive) | -0.524 (inactive) | -0.000146 (inactive) | 0.00441 (inactive) | inactive | -9.34% (inactive) |
| Cn1c(=O)c2c(nc(NCc3ccco3)n2Cc2ccccc2Cl)n(C)c1=O | 502 | -4.4% (inactive) | -15.6% (inactive) | 92.2 | 0.653 | -0.74 | 0.354 | 12.8% (inactive) | -0.463 (inactive) | -2.4e-05 (inactive) | 0.00464 (inactive) | inactive | -9.48% (inactive) |
| CCCSc1nc(O)c(C2OC(=O)c3c2ccc(OC)c3OC)c(=O)n1C (configuration not stated) | 560 | -1.3% (inactive) | 29.6% (inactive) | 143 | 0.566 | -0.178 | 0.157 | 7.93% (inactive) | -0.415 (inactive) | -3.7e-05 (inactive) | 0.00648 (inactive) | inactive | 12.4% (inactive) |
| Cc1cccn2c(=O)c3cc(C(=O)NCc4cccnc4)c(=N)n(C)c3nc12 | 734 | 7.8% (inactive) | -3.9% (inactive) | 154 | -0.252 | 0.503 | 1.16 | 7.83% (inactive) | -0.403 (inactive) | -4.4e-05 (inactive) | 0.00535 (inactive) | inactive | 2.07% (inactive) |
| CN1CCc2c(n(CC(O)CN3C(=O)c4ccccc4S3(=O)=O)c3ccccc23)C1=O (configuration not stated) | 678 | -11.7% (inactive) | -109% (inactive) | 158 | 1.84 | -0.542 | -1.28 | 6.04% (inactive) | -0.488 (inactive) | -3.3e-05 (inactive) | 0.00494 (inactive) | inactive | 6.44% (inactive) |
| Cc1ccc(S(=O)(=O)N(CC(O)CN(C)C)c2ccccc2)cc1 (configuration not stated) | 534 | -13.1% (inactive) | -98.3% (inactive) | 180 | 0.563 | -0.408 | -0.341 | -6.59% (inactive) | -0.412 (inactive) | -7e-05 (inactive) | 0.00541 (inactive) | inactive | 2.93% (inactive) |
| CC(C)OC(=O)c1c2nc3ccccc3nc2n2c1[nH]c(=O)c1ccccc12 | 519 | 4% (inactive) | -30.4% (inactive) | 96.9 | 1.31 | -1.51 | -0.702 | 16.5% (inactive) | -0.445 (inactive) | 2e-05 (inactive) | 0.069 (active) | inactive | 6.9% (inactive) |
| CSc1nc2sc3c(c2c2nncn12)CCC3 | 595 | -9.4% (inactive) | -93% (inactive) | 148 | -0.00236 | -1.35 | -0.539 | -13.3% (inactive) | -0.46 (inactive) | -9.7e-05 (inactive) | 0.00506 (inactive) | inactive | 46.8% (inactive) |
| O=c1cc(-c2ccco2)nc(-c2cccs2)o1 | 667 | 5.6% (inactive) | 7.4% (inactive) | 99.4 | -0.166 | -0.514 | -0.386 | 9.91% (inactive) | -0.561 (inactive) | -5.3e-05 (inactive) | 0.0053 (inactive) | inactive | 22.8% (inactive) |
| CCOC(=O)CNC(=O)CCCCCC(=O)NCC(=O)OCC | 367 | -1.3% (inactive) | -27.8% (inactive) | 132 | -0.497 | 0.819 | 0.154 | 11.4% (inactive) | -0.431 (inactive) | -9.3e-05 (inactive) | 0.00362 (inactive) | inactive | 21.4% (inactive) |
